Calls of active or inactive are those of the source. No cut-off for these calls is given here.
Tests used:
Streptococcus mutans [1] = assay: Photodynamic inactivation of Streptococcus mutans ATCC 25175 assessed as reduction of log10 CFU at 1 to 250 uM preincubated for 10 secs followed by irradiation with 50 j/cm'2 for 40 secs measured after 48 hrs by agar plating method; assay type: functional
Enterococcus faecalis [2] = assay: Photodynamic inactivation of Enterococcus faecalis ATCC 29212 assessed as reduction of log10 CFU at 5 uM incubated prior to irradiation with 150 j/cm'2 for 120 secs measured after 24 hrs by agar plating method (reference value: <1 no unit); assay type: functional
Summary of the method: (§1)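 E. faecalis ATCC 29212, aerobic overnight BHI culture at 37 °C, was harvested at stationary phase and suspended in PBS at 10^7–10^8 bacteria/mL. It was mixed 1:1 with PS to 0–250 µM final, held 10 s, then illuminated (1260 ± 50 mW/cm2) or kept dark. Dilutions were plated on Mueller-Hinton agar, aerobic 37 °C 24 h, CFU counted. Medians of three independent triplicate experiments, referred to untreated controls.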

Enterococcus faecalis [3] = assay: Photodynamic inactivation of Enterococcus faecalis ATCC 29212 assessed as reduction of log10 CFU at 5 uM incubated prior to irradiation with 25 j/cm'2 for 20 secs measured after 24 hrs by agar plating method (reference value: <1 no unit); assay type: functional; summary of the method: as §1
[4] = Photobleaching of the compound irradiated with laser energy at 405 nm for 5 mins; assay type: physicochemical; set-up: dose or concentration left out as unconfirmed
Enterococcus faecalis [5] = assay: Photodynamic inactivation of Enterococcus faecalis ATCC 29212 assessed as reduction of log10 CFU at 100 uM incubated prior to irradiation with 50 j/cm'2 for 40 secs measured after 24 hrs by agar plating method (reference value: <1 no unit); assay type: functional; summary of the method: as §1
Enterococcus faecalis [6] = assay: Photodynamic inactivation of Enterococcus faecalis ATCC 29212 assessed as reduction of log10 CFU at 1 to 250 uM preincubated for 10 secs followed by irradiation with 150 j/cm'2 for 120 secs measured after 24 hrs by agar plating method; assay type: functional, organism-based; summary of the method: as §1
Enterococcus faecalis [7] = assay: Photodynamic inactivation of Enterococcus faecalis ATCC 29212 assessed as reduction of log10 CFU at 1 uM incubated prior to irradiation with 50 j/cm'2 for 40 secs measured after 24 hrs by agar plating method (reference value: <1 no unit); assay type: functional; summary of the method: as §1
Enterococcus faecalis [8] = assay: Photodynamic inactivation of Enterococcus faecalis ATCC 29212 assessed as reduction of log10 CFU at 100 uM incubated prior to irradiation with 150 j/cm'2 for 120 secs measured after 24 hrs by agar plating method (reference value: <1 no unit); assay type: functional; summary of the method: as §1
Enterococcus faecalis [9] = assay: Photodynamic inactivation of Enterococcus faecalis ATCC 29212 assessed as reduction of log10 CFU at 5 uM incubated prior to irradiation with 50 j/cm'2 for 40 secs measured after 24 hrs by agar plating method (reference value: <1 no unit); assay type: functional; summary of the method: as §1
Enterococcus faecalis [10] = assay: Photodynamic inactivation of Enterococcus faecalis ATCC 29212 assessed as reduction of log10 CFU at 1 uM incubated prior to irradiation with 150 j/cm'2 for 120 secs measured after 24 hrs by agar plating method (reference value: <1 no unit); assay type: functional; summary of the method: as §1
[11] = Induction of singlet oxygen generation measured over 20 mins by luminescence assay; assay type: physicochemical
[12] = Octanol-water partition coefficient, log P of the compound at 1 x 10^-4 mol at room temperature after 10 mins by UV/vis spectroscopic analysis; assay type: physicochemical
Enterococcus faecalis [13] = assay: Photodynamic inactivation of Enterococcus faecalis ATCC 29212 assessed as reduction of log10 CFU at 100 uM incubated prior to irradiation with 25 j/cm'2 for 20 secs measured after 24 hrs by agar plating method (reference value: <1 no unit); assay type: functional; summary of the method: as §1
[14] = Stability of the compound in acidic medium at 60 uM at pH 2 after 5 to 30 mins by UV-vis spectra analysis; assay type: physicochemical; settings: buffer, pH 2, 60 µM
Summary of the method: (§2)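 UV-Vis absorption spectra recorded in buffer solutions at different pH values after 5 and 30 min incubation.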

[15] = Stability of the compound in basic medium at 60 uM at pH > 9 after 5 to 30 mins by UV-vis spectra analysis; assay type: physicochemical; summary of the method: as §2
Enterococcus faecalis [16] = assay: Photodynamic inactivation of Enterococcus faecalis ATCC 29212 assessed as reduction of log10 CFU at 10 uM incubated prior to irradiation with 150 j/cm'2 for 120 secs measured after 24 hrs by agar plating method (reference value: <1 no unit); assay type: functional; summary of the method: as §1
Enterococcus faecalis [17] = assay: Photodynamic inactivation of Enterococcus faecalis ATCC 29212 assessed as reduction of log10 CFU at 10 uM incubated prior to irradiation with 25 j/cm'2 for 20 secs measured after 24 hrs by agar plating method (reference value: <1 no unit); assay type: functional; summary of the method: as §1
Enterococcus faecalis [18] = assay: Photodynamic inactivation of Enterococcus faecalis ATCC 29212 assessed as reduction of log10 CFU at 1 uM incubated prior to irradiation with 25 j/cm'2 for 20 secs measured after 24 hrs by agar plating method (reference value: <1 no unit); assay type: functional; summary of the method: as §1
Enterococcus faecalis [19] = assay: Photodynamic inactivation of Enterococcus faecalis ATCC 29212 assessed as reduction of log10 CFU at 10 uM incubated prior to irradiation with 50 j/cm'2 for 40 secs measured after 24 hrs by agar plating method (reference value: <1 no unit); assay type: functional; summary of the method: as §1
Actinomyces naeslundii [20] = assay: Photodynamic inactivation of Actinomyces naeslundii T14V assessed as reduction of log10 CFU at 5 uM incubated prior to irradiation with 25 j/cm'2 for 20 secs measured after 48 hrs by agar plating method (reference value: <1 no unit); assay type: functional
Summary of the method: (§3)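 A. naeslundii T14V grown overnight at 37 °C, shaken, aerobically in BHI broth. Harvested at stationary phase, resuspended in PBS to 10^7–10^8 bacteria/mL (OD600). Mixed 1:1 with PS (final 0–250 µM) or water, 10 s incubation, then blue photopolymerizer light (1260 ± 50 mW/cm2) or dark. Tenfold dilutions plated on blood agar, aerobic 37 °C 48 h, CFU counted; medians of three independent experiments in triplicate.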

[21] = test system: Aggregatibacter actinomycetemcomitans; assay: Photodynamic inactivation of Aggregatibacter actinomycetemcomitans ATCC 43718 assessed as reduction of log10 CFU at 5 uM incubated prior to irradiation with 25 j/cm'2 for 20 secs measured after 48 hrs by agar plating method relative to control; assay type: functional, Y4
Summary of the method: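 A. actinomycetemcomitans ATCC 43718 cultured overnight in BHI broth under anaerobic conditions, 37 °C with shaking. Stationary-phase cells were spun down, taken up in PBS to 10^7–10^8/mL, and combined 1:1 with PS (final 0–250 µM) or water. After 10 s they were irradiated at 1260 ± 50 mW/cm2 or kept dark. Serial dilutions went onto BHI agar, incubated anaerobically at 37 °C for 48 h, and CFU were scored. Results are medians from 3 experiments × triplicate versus untreated controls.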

Streptococcus mutans [22] = assay: Photodynamic inactivation of Streptococcus mutans ATCC 25175 assessed as reduction of log10 CFU at 100 uM incubated prior to irradiation with 25 j/cm'2 for 20 secs measured after 48 hrs by agar plating method (reference value: <1 no unit); assay type: functional
Actinomyces naeslundii [23] = assay: Photodynamic inactivation of Actinomyces naeslundii T14V assessed as reduction of log10 CFU at 1 uM incubated prior to irradiation with 50 j/cm'2 for 40 secs measured after 48 hrs by agar plating method (reference value: <1 no unit); assay type: functional; summary of the method: as §3

C[N+](C)(C)CC1=Cc2cccc3cccc(c23)C1=O.[Cl-]
Activity (Streptococcus mutans [1]): Active
log10cfu (Enterococcus faecalis [2]): >6
log10cfu (Enterococcus faecalis [3]): <1
Stability [4]: Unstable
log10cfu (Enterococcus faecalis [5]): >6
Activity (Enterococcus faecalis [6]): Active
log10cfu (Enterococcus faecalis [7]): <1
log10cfu (Enterococcus faecalis [8]): >6
log10cfu (Enterococcus faecalis [9]): <3
log10cfu (Enterococcus faecalis [10]): <3
Activity [11]: Active
logP at 10 min [12]: -1.4
log10cfu (Enterococcus faecalis [13]): >6
Stability [14]: Stable
Stability [15]: Unstable
log10cfu (Enterococcus faecalis [16]): >6
log10cfu (Enterococcus faecalis [17]): <1
log10cfu (Enterococcus faecalis [18]): <1
log10cfu (Enterococcus faecalis [19]): <3

C[N+](C)(CCO)CC1=Cc2cccc3cccc(c23)C1=O.[Cl-]
log10cfu (Enterococcus faecalis [2]): <3
log10cfu (Enterococcus faecalis [3]): <1
Stability [4]: Unstable
log10cfu (Enterococcus faecalis [5]): >6
log10cfu (Actinomyces naeslundii [20]): <1
log10cfu [21]: <3
log10cfu (Enterococcus faecalis [7]): <1
log10cfu (Enterococcus faecalis [8]): >6
log10cfu (Enterococcus faecalis [9]): <1
log10cfu (Enterococcus faecalis [10]): <1
Activity [11]: Active
logP at 10 min [12]: -1.3
log10cfu (Enterococcus faecalis [13]): >6
log10cfu (Streptococcus mutans [22]): >6
log10cfu (Enterococcus faecalis [16]): >6
log10cfu (Enterococcus faecalis [17]): <3
log10cfu (Actinomyces naeslundii [23]): <1
log10cfu (Enterococcus faecalis [18]): <1
log10cfu (Enterococcus faecalis [19]): <3

O=C1C(C[n+]2ccccc2)=Cc2cccc3cccc1c23.[Cl-]
Activity (Streptococcus mutans [1]): Active
log10cfu (Enterococcus faecalis [2]): >6
log10cfu (Enterococcus faecalis [3]): <1
Stability [4]: Unstable
log10cfu (Enterococcus faecalis [5]): >6
log10cfu (Actinomyces naeslundii [20]): <3
log10cfu [21]: <3
Activity (Enterococcus faecalis [6]): Active
log10cfu (Enterococcus faecalis [7]): <1
log10cfu (Enterococcus faecalis [8]): >6
log10cfu (Enterococcus faecalis [9]): <3
log10cfu (Enterococcus faecalis [10]): <3
Activity [11]: Active
logP at 10 min [12]: -1.3
log10cfu (Enterococcus faecalis [13]): >6
Stability [14]: Stable
Stability [15]: Unstable
log10cfu (Streptococcus mutans [22]): >6
log10cfu (Enterococcus faecalis [16]): >6
log10cfu (Enterococcus faecalis [17]): <3
log10cfu (Actinomyces naeslundii [23]): <1
log10cfu (Enterococcus faecalis [18]): <1
log10cfu (Enterococcus faecalis [19]): >6
